This is one part of a sample in which hits are shown more often than they occur.
PolyA inhibitor: polyadenylation inhibitors in yeast reporter cells, primary screen, luminescence, S. cerevisiae; AID 1875, 2009; activity score, % at 12 µM; S. cerevisiae SKY197-pL101 polyadenylation reporter, beta-gal luminescence; efflux-impaired pdr1/pdr3 knockout yeast; score 100 = 6 SD above DMSO; 300,000 tested, 0.02% active;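 active = lowest replicate activity score at least 50, where 100 means six control SD above control mean; inconclusive = lowest score under 50 but half or more replicates reach 50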;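 note: yeast exposed to compound for 9 h at 30 °C; higher score means more reporter readthrough which indicates perturbed polyadenylation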
NLRP3 yeast inh: NALP3 inflammasome inhibitors in reconstituted yeast, primary screen, luminescence, uHTS; Yeast reconstituted NLRP3/ASC/caspase-1, beta-gal luminescence, 24 h; inhibition, % at 10 µM; 330,000 tested, 0.39% active; AID 2825, 2010;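 active = inhibition of 50% or more; inactive = inhibition below 50%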;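 note: plate controls were induced DMSO wells for no effect and uninduced yeast grown without galactose for full effect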
NALP1 yeast inh: NALP1 inflammasome inhibitors in reconstituted yeast, colorimetric, S. cerevisiae, triplicate retest. S. cerevisiae NALP1/ASC/caspase-1 growth, X-gal OD620, 72 h. inhibition, % at 10 µM. 280,000 tested, 0.61% active; in the data active = inhibition mostly above about 24%, no sharp cut-off; inactive = mostly below about 32%
T cruzi inh: inhibitors of intracellular T. cruzi growth, primary screen, luminescence, NIH3T3 host cells. T. cruzi beta-gal in NIH3T3, 90 h. inhibition, % (concentration not given with the values). 300,000 tested, 1.4% active. AID 1885, 2009;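 active = mean inhibition across valid replicates above about 55%, limit read from the data; inconclusive = mean below that limit but half or more replicates reach it; inactive = mean below it, under half of replicates reach it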;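 note: signal also drops with host cell toxicity which is not excluded here; 0% = plate median of DMSO wells and 100% = zero luminescence signal; higher percent means less beta-gal luminescence so fewer parasites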
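Test system: β-gal T. cruzi (Tulahuen C4) inside NIH/3T3 cells / Quantity: 5,000 cells/well / Measured by: luminescence from GalScreen with 0.05% NP40, read after 60 min / Medium: DMEM plus 2% FBS / Measure: parasite load inhibition, % / Reagent: Tulahuen C4 trypomastigotes, 5000/well / Schedule: co-culture of at least 90 h after 3 h attachment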
Lmaj promast: Leishmania major promastigote growth inhibition, primary screen. 200,000 tested, 9% active. inhibition, % at 10 µM. Leishmania major promastigotes, resazurin fluorescence viability. AID 1063, 2008; in the data active = inhibition above about 50%;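 note: promastigotes grown with compound for 44 hours at 28 °C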
Calb FLC: C. albicans growth inhibition with fluconazole, primary screen, CaCi-2 strain, Alamar Blue fluorescence; C. albicans CaCi-2 (fluconazole-resistant clinical isolate) + fluconazole, 48 h; growth inhibition, % (no concentration beside the values); 300,000 tested, 0.57% active; AID 1979, 2009;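 active = growth inhibition above about 58% in most replicates, limit read from the data, passing the limit was not always enough; inconclusive = exactly half the replicates above a set limit; inactive = most replicates below a set limit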;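 note: all wells also contain fluconazole at 8 µg/ml as a sub-toxic cotreatment; 0% = median of DMSO wells and 100% = median of geldanamycin control wells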
* = called active by the depositor.

COc1cc(NC(=O)Cn2nc(C(F)(F)F)c(Br)c2C)cc([N+](=O)[O-])c1 was read as PolyA inhibitor 10.6, NLRP3 yeast inh 16.6, NALP1 yeast inh 24.6, T cruzi inh inconclusive, Lmaj promast 98.4* and Calb FLC -16.6.
For Cc1ccccc1C(=O)NC1CC2CCCC(C1)N2Cc1ccccc1 (stereo not given) the results were PolyA inhibitor 17.0, NLRP3 yeast inh 13.4, NALP1 yeast inh -1.4, T cruzi inh 11.2 and Calb FLC -0.6.
Nc1ccc(Cl)cc1C(=O)OCC(=O)NC1CCS(=O)(=O)C1 (stereo not given) was read as PolyA inhibitor -14.0, NLRP3 yeast inh 2.5, NALP1 yeast inh 10.0, T cruzi inh -14.9 and Calb FLC -2.2.
Screening COCCCn1c(SCC(=O)O)nc2cc(OC)c(OC)cc2c1=N returned PolyA inhibitor 9.3, NLRP3 yeast inh 5.8, NALP1 yeast inh -0.9, T cruzi inh -19.2, Lmaj promast 4.6 and Calb FLC 4.2.
For CCCN(CCC)c1nc2ccccc2nc1C(C#N)C(=O)OC(C)COC (stereo not given) the results were PolyA inhibitor 5.6, NLRP3 yeast inh 13.9, T cruzi inh 8.4, Lmaj promast 65.6* and Calb FLC -8.8.
Screening CCOC(=O)c1c(NC(=O)CN2CCN(C)CC2)sc(C(=O)Nc2ccccc2)c1C returned PolyA inhibitor 17.5, NLRP3 yeast inh 8.4, NALP1 yeast inh -19.5, T cruzi inh 18.3, Lmaj promast 99.5* and Calb FLC 2.2.
COc1ccc(CC(=O)NCCCSc2ccccc2)cc1OC was read as PolyA inhibitor 19.1, NLRP3 yeast inh 13.8, NALP1 yeast inh 3.7, T cruzi inh -2.1 and Calb FLC -0.2.
For CC(C)(C)n1nnnc1C(c1cccs1)N(Cc1ccc(Cl)cc1)CC1CCCO1 (stereo not given) the results were PolyA inhibitor -42.2, NLRP3 yeast inh 3.3, NALP1 yeast inh 9.8, T cruzi inh 58.2*, Lmaj promast 25.1 and Calb FLC -2.4.
Screening CCOc1ccccc1OCCOCCOc1c(Cl)cccc1Cl returned PolyA inhibitor 2.4, NLRP3 yeast inh 19.7, NALP1 yeast inh 21.3, T cruzi inh 7.4, Lmaj promast 33.5 and Calb FLC 2.4.
Screening COc1ccc(C(=O)O)cc1S(=O)(=O)NC(C)C12CC3CC(CC(C3)C1)C2 (stereo not given) returned NLRP3 yeast inh 8.4.
Screening CCOc1cc(/C=C/C(=O)c2ccc(C)cc2)ccc1OCC(=O)N(C)C returned PolyA inhibitor 32.8, NLRP3 yeast inh 9.9, NALP1 yeast inh 24.6, T cruzi inh -4.0, Lmaj promast 100.0* and Calb FLC -0.4.
Screening CCOC(=O)N1CCN(c2cc(N3CCOCC3)c(F)cc2[N+](=O)[O-])CC1 returned PolyA inhibitor -1.1, NLRP3 yeast inh 10.2, NALP1 yeast inh 10.5, T cruzi inh 5.4, Lmaj promast 1.2 and Calb FLC 2.5.
CCN(CC)c1ccc(NC(=O)CCNC(=O)c2ccco2)cc1 was read as PolyA inhibitor 9.5, NLRP3 yeast inh 7.8, NALP1 yeast inh 22.3, T cruzi inh -2.0, Lmaj promast 89.9* and Calb FLC -14.5.
CCN(CC)Cc1c(C(=O)N/N=C/c2ccc(C)o2)nnn1-c1nonc1N was read as PolyA inhibitor -19.0, NLRP3 yeast inh 21.2, NALP1 yeast inh -8.4, T cruzi inh 2.5 and Calb FLC -6.5.
`Cc1ccc(C2CC(=O)Nc3c2ccc2ccccc32)cc1[N+](=O)[O-]` (stereo not given) gave PolyA inhibitor 10.4, NLRP3 yeast inh 3.8, NALP1 yeast inh 27.1, T cruzi inh 10.2, Lmaj promast 95.5* and Calb FLC -3.3.
`Cc1ccccc1-n1c(=O)c(C#N)cc2c(=O)n3ccccc3nc21` gave PolyA inhibitor 6.7, NLRP3 yeast inh -13.8, NALP1 yeast inh 19.8, T cruzi inh -17.1, Lmaj promast 3.6 and Calb FLC 54.5*.
`Oc1c(CN2CCOCC2)cc(COCc2ccccc2)c2cccnc12` gave PolyA inhibitor -44.3, NALP1 yeast inh 9.6, T cruzi inh 61.7*, Lmaj promast 100.5* and Calb FLC 82.6*.
For CCOC(=O)Cc1csc(NC(=S)NC(=O)c2ccc([N+](=O)[O-])cc2)n1 the results were PolyA inhibitor -18.1, NLRP3 yeast inh -3.4, NALP1 yeast inh 18.8, T cruzi inh -4.1, Lmaj promast 74.7* and Calb FLC -11.3.
`CNc1ccc(/C=C2\COc3ccccc3C2=O)cc1[N+](=O)[O-]` gave PolyA inhibitor -12.5, NLRP3 yeast inh 35.2, NALP1 yeast inh 3.0, T cruzi inh 11.2, Lmaj promast 8.8 and Calb FLC 7.0.
`COc1ccc(C2CC(c3cccc(C)c3)n3nc(N)nc3N2)cc1` (stereo not given) gave PolyA inhibitor 8.7, NLRP3 yeast inh -2.8, NALP1 yeast inh 25.0, T cruzi inh 9.7, Lmaj promast 86.0* and Calb FLC 2.4.
For COc1ccc(-c2csc(NC(=O)c3ccccc3NS(=O)(=O)c3ccc(F)c(F)c3)n2)cc1 the results were PolyA inhibitor 2.0, NLRP3 yeast inh 12.1, NALP1 yeast inh -23.6, T cruzi inh 34.8, Lmaj promast 48.6 and Calb FLC 44.8.
For COC(=O)c1sccc1NC(=O)c1c(F)c(F)c(F)c(F)c1F the results were PolyA inhibitor 0.3, NLRP3 yeast inh 20.9, T cruzi inh -14.2 and Calb FLC -14.0.
`CCN(C(=O)CN1C(=O)NC2(CCCc3ccccc32)C1=O)c1ccc(F)cc1` (stereo not given) gave NLRP3 yeast inh 15.0.
Oc1[nH]c2ccc(Br)cc2c1N=NC(=S)N1CCOCC1 was read as PolyA inhibitor -5.8, NLRP3 yeast inh 29.8, NALP1 yeast inh 21.4, T cruzi inh 55.0* and Calb FLC 96.4*.
`COc1cc(S(=O)(=O)n2ccnc2)ccc1Br` gave PolyA inhibitor 6.7, NLRP3 yeast inh -7.7, NALP1 yeast inh 8.9, T cruzi inh -10.1, Lmaj promast -4.2 and Calb FLC -5.7.
Screening CCN(CC)S(=O)(=O)c1ccc(OC)c(NC(=O)CSc2cc(C)ccc2C)c1 returned PolyA inhibitor -12.0, NLRP3 yeast inh -8.0, NALP1 yeast inh 15.1, T cruzi inh 0.2, Lmaj promast 72.9* and Calb FLC 3.1.
